Laboratory results taken from ChEMBL document CHEMBL5038600, “Discovery of M-1121 as an Orally Active Covalent Inhibitor of Menin-MLL Interaction Capable of Achieving Complete and Long-Lasting Tumor Regression” (J Med Chem, 2021).
pIC50: −log10 of the molar value.

What was measured:
[1] = Plasma concentration in mouse at 25 mg/kg, po measured after 1 hr; type: ADME, organism-based
How it was run: (§1)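 Mice given a single oral dose of 25 mg/kg; plasma concentrations sampled at 1, 3 and 6 h post-dose.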

[2] = Plasma concentration in mouse at 25 mg/kg, po measured after 3 hrs; type: ADME, organism-based; how it was run: as §1
[3] = Plasma concentration in mouse at 25 mg/kg, po measured after 6 hrs; type: ADME, organism-based; how it was run: as §1
Menin (Homo sapiens) [4] = molecular target: T1, Menin (Homo sapiens) (UniProt O00255); assay: Binding affinity to recombinant human menin protein assessed as covalent complex formation incubated for 30 mins by LC/MS analysis; set-up: concentration or dose not given beside the values
T1 sequence (whole entry): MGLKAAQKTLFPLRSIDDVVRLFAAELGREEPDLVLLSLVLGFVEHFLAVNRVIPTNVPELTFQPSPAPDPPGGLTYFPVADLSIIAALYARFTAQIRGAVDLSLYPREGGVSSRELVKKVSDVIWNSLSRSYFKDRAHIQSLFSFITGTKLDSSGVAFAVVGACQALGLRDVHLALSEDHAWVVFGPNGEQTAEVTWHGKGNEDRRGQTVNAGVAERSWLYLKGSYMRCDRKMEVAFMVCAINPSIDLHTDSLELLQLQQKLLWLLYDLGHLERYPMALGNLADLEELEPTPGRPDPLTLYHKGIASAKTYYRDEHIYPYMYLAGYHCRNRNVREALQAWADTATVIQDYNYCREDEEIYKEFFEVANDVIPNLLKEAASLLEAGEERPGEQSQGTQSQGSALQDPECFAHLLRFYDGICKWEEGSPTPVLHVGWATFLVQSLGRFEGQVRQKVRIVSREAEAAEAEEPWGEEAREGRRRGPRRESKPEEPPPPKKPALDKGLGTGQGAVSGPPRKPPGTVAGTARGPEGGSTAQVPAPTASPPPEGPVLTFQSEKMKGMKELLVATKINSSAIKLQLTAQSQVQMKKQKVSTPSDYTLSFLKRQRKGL

Menin = molecular target: T2, Menin (Homo sapiens, UniProt O00255); assay: Binding affinity to menin (unknown origin) incubated for 1 hr by fluorescence polarization-based competitive binding assay
T2 sequence (O00255 whole entry): T1 sequence (whole entry)

Menin (Homo sapiens) [5] = molecular target: T1, Menin (Homo sapiens); assay: Binding affinity to recombinant human menin protein assessed as covalent complex formation incubated for 10 mins by LC/MS analysis; set-up: concentration or dose not given beside the values
MV4-11 = assay: Anti-proliferative activity against human MV4-11 cells harboring MLL/AF4 fusion protein assessed as cell growth inhibition measured after 4 days by Cell Titre Glo Luminescent Cell viability assay; type: functional, cell-based; conditions: MV4-11, 96 h
MOLM-13 = assay: Anti-proliferative activity against human MOLM-13 cells harboring MLL/AF9 fusion protein assessed as cell growth inhibition measured after 4 days by Cell Titre Glo Luminescent Cell viability assay; type: functional, cell-based; conditions: MOLM-13, 96 h
Menin (Homo sapiens) [6] = molecular target: T1, Menin (Homo sapiens); assay: Binding affinity to recombinant human menin protein assessed as covalent complex formation incubated for 1 hrs by LC/MS analysis; set-up: concentration or dose not given beside the values
How it was run: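 Menin (25 mg/mL in 25 mM Tris pH 8.0, 150 mM NaCl, 5 mM DTT) incubated with compound at a 1:1.2 protein:compound molar ratio for 1 h or overnight at 4 °C. Diluted to 1 mg/mL, then reverse-phase C4 LC with a 5–100% MeCN/0.2% formic acid gradient and Q-TOF mass spectrometry to detect the covalent adduct.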

Menin (Homo sapiens) [7] = molecular target: T1, Menin (Homo sapiens); assay: Binding affinity to recombinant human menin protein assessed as covalent complex formation measured after overnight incubation by LC/MS analysis; set-up: concentration or dose not given beside the values

COC(=O)N[C@H]1CCC[C@@H]1[C@](CN1CCC1)(c1cccc(F)c1)C1CCN(CC2(OC)CN(c3ccc(S(=O)(=O)C4CC4)cc3)C2)CC1
concentration at 1 h [1]: 8260 ng/mL | concentration at 3 h [2]: 5750 ng/mL | concentration at 6 h [3]: 2200 ng/mL

C=CC(=O)N1CCC[C@@H](S(=O)(=O)c2ccc(N3CC(CN4CCC([C@@](CN5CCC5)(c5cccc(F)c5)[C@H]5CCC[C@@H]5NC(=O)OC)CC4)(OC)C3)cc2)C1
Activity (Menin (Homo sapiens) [4]): 22.6% | pIC50 (Menin): 8.43 | Activity (Menin (Homo sapiens) [5]): 9.8% | pIC50 (MV4-11): 7.13 | pIC50 (MOLM-13): 6.73 | Activity (Menin (Homo sapiens) [6]): 40.5% | Activity (Menin (Homo sapiens) [7]): 90%

COC(=O)N[C@H]1CCC[C@@H]1[C@](CN1CCC1)(c1cccc(F)c1)C1CCN(CC2(OC)CN(c3ccc(S(=O)(=O)C4CN(C(=O)/C=C/CN(C)C)C4)cc3)C2)CC1
Activity (Menin (Homo sapiens) [4]): 83.4% | pIC50 (Menin): 8.57 | Activity (Menin (Homo sapiens) [5]): 36.9% | pIC50 (MV4-11): 8.64 | pIC50 (MOLM-13): 7.30 | Activity (Menin (Homo sapiens) [6]): 85.4% | Activity (Menin (Homo sapiens) [7]): 90.9%

C=CC(=O)N1CCC(S(=O)(=O)c2ccc(N3CC(CN4CCC([C@@](CN5CCC5)(c5cccc(F)c5)[C@H]5CCC[C@@H]5NC(=O)OC)CC4)(OC)C3)cc2)CC1
Activity (Menin (Homo sapiens) [4]): 0% | pIC50 (Menin): 8.42 | Activity (Menin (Homo sapiens) [5]): 0% | pIC50 (MV4-11): 6.81 | pIC50 (MOLM-13): 6.23 | Activity (Menin (Homo sapiens) [6]): 0% | Activity (Menin (Homo sapiens) [7]): 27%

COC(=O)N[C@H]1CCC[C@@H]1[C@](CN)(c1cccc(F)c1)C1CCN(CC2CN(c3ccc(S(=O)(=O)C4CC4)cc3)C2)CC1
pIC50 (MV4-11): 6.72 | pIC50 (MOLM-13): 6.26

C=CC(=O)N1CC(S(=O)(=O)c2ccc(N3CC(CN4CCC([C@@](CN5CCC5)(c5cccc(F)c5)[C@H]5CCC[C@@H]5NC(=O)OC)CC4)(OC)C3)cc2)C1
Activity (Menin (Homo sapiens) [4]): 40.9% | Activity (Menin (Homo sapiens) [5]): 24.1% | pIC50 (MV4-11): 6.95 | pIC50 (MOLM-13): 6.40 | Activity (Menin (Homo sapiens) [6]): 59.4% | Activity (Menin (Homo sapiens) [7]): 81.5%

C=CC(=O)N1CCC[C@H](S(=O)(=O)c2ccc(N3CC(CN4CCC([C@@](CN5CCC5)(c5cccc(F)c5)[C@H]5CCC[C@@H]5NC(=O)OC)CC4)(OC)C3)cc2)C1
Activity (Menin (Homo sapiens) [4]): 27.9% | pIC50 (Menin): 8.52 | Activity (Menin (Homo sapiens) [5]): 8.8% | pIC50 (MV4-11): 7.11 | pIC50 (MOLM-13): 6.71 | Activity (Menin (Homo sapiens) [6]): 37.4% | Activity (Menin (Homo sapiens) [7]): 93.1%

COC(=O)N[C@H]1CCC[C@@H]1[C@](CN1CCC1)(c1cccc(F)c1)C1CCN(CC2(C(=O)OC)CN(c3ccc(S(=O)(=O)C4CC4)cc3)C2)CC1
pIC50 (MV4-11): < 6.00 | pIC50 (MOLM-13): < 5.00

C=CC(=O)N1C[C@H]2C[C@@H]1CN2S(=O)(=O)c1ccc(N2CC(CN3CCC([C@@](CN4CCC4)(c4cccc(F)c4)[C@H]4CCC[C@@H]4NC(=O)OC)CC3)(OC)C2)cc1
Activity (Menin (Homo sapiens) [4]): 0% | Activity (Menin (Homo sapiens) [5]): 0% | pIC50 (MV4-11): 6.36 | pIC50 (MOLM-13): 6.30 | Activity (Menin (Homo sapiens) [6]): 0% | Activity (Menin (Homo sapiens) [7]): 45.1%

COC(=O)N[C@H]1CCC[C@@H]1[C@](CN1CCC1)(c1cccc(F)c1)C1CCN(CC2CN(c3ccc(S(=O)(=O)C4CC4)cc3)C2)CC1
concentration at 1 h [1]: 624 ng/mL | concentration at 3 h [2]: 735 ng/mL | concentration at 6 h [3]: 928 ng/mL
